Columns and labels:
[1] = tested on: Homo sapiens; experiment: Hepatotoxicity in patient with cutaneous leishmaniasis assessed as mild elevation of aspartate aminotransferase at […], po three times a day for 28 days; format: toxicity, organism-based; design: route oral; details: in vivo, 672 h
[2] = tested on: Homo sapiens; experiment: Hepatotoxicity in patient with cutaneous leishmaniasis assessed as mild elevation of alanine aminotransferase at […], po three times a day for 28 days; format: toxicity, organism-based; design: route oral; details: in vivo, 672 h
[3] = tested on: Homo sapiens; experiment: Toxicity in patient with cutaneous leishmaniasis assessed as mild to moderate fatigue at […], po three times a day for 28 days; format: organism-based; design: route oral; details: in vivo, 672 h
[4] = tested on: Homo sapiens; experiment: Toxicity in patient with cutaneous leishmaniasis assessed as mild to moderate gastrointestinal side-effect at […], po three times a day for 28 days; format: organism-based; design: route oral; details: in vivo, 672 h
[5] = tested on: Homo sapiens; experiment: Plasma concentration in patient with cutaneous leishmaniasis at […], po three times a day measured after 22 to 28 days by LC-MS/MS assay; format: ADME, organism-based; design: route oral; details: in vivo
Summary of the method: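 31 cutaneous leishmaniasis patients given miltefosine 150 mg/day for 28 days. Venous EDTA blood was spun at about 23,100 × g, 4°C, 15 min, and plasma stored at ≤−20°C. Analysis was solid-phase extraction of 250 μl plasma, then isocratic C18 LC-MS/MS; range 4–2,000 ng/ml, higher samples diluted in blank plasma. Sampling windows: days 178–202, days 22–28.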

[6] = Terminal half life in patient with leishmaniasis at […], po three times a day for 28 days by LC-MS/MS assay; format: ADME, organism-based; design: route oral; details: human, in vivo
Summary of the method: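 Population pharmacokinetic fit in NONMEM of 382 plasma concentrations (LC-MS/MS, LLOQ 4 ng/ml) from 31 patients on 150 mg/day for 28 days, sampled up to day 202. Nested models were compared by objective function with the log likelihood ratio test and checked with observed-versus-predicted and conditional weighted residual plots; a two-compartment model was used for the terminal half-life.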

[7] = Cmax in serum of patient with cutaneous leishmaniasis at 2.5 mg/kg, po once a day for 23 days by LC-MS/MS assay; format: ADME, organism-based; design: dose 2.5 mg/kg, route oral; details: human
[8] = Terminal half life in patient with cutaneous leishmaniasis at 2.5 mg/kg, po once a day measured after 6 to 8 days by LC-MS/MS assay; format: ADME, organism-based; design: dose 2.5 mg/kg, route oral; details: human, in vivo
[9] = tested on: Homo sapiens; experiment: Renal toxicity in patient with cutaneous leishmaniasis assessed as mild elevation of creatinine at […], po three times a day for 28 days; format: organism-based; design: route oral; details: in vivo, 672 h
[10] = organism: Homo sapiens; experiment: Plasma concentration in patient with cutaneous leishmaniasis measured after 178 to 202 days by LC-MS/MS assay; details: in vivo

Activity [5]: 30800 ng/mL
half-life [6]: 30.9 days
Cmax [7]: 70 µg/mL
half-life [8]: 6.25 days
Activity [10]: 17.5 ng/mL
SMILES: CCCCCCCCCCCCCCCCOP(=O)([O-])OCC[N+](C)(C)C [MILTEFOSINE]
Activity [1]: Toxic
Activity [2]: Toxic
Activity [3]: Toxic
Activity [4]: Toxic
Activity [9]: Toxic

— ChEMBL document CHEMBL1275479, “Pharmacokinetics of miltefosine in Old World cutaneous leishmaniasis patients” (Antimicrob Agents Chemother, 2008)
